Reference: ChEMBL document CHEMBL1137007, “Synthesis of 4-substituted pyrido[2,3-d]pyrimidin-4(1H)-one as analgesic and anti-inflammatory agents” (Bioorg Med Chem Lett, 2009)

Legend:
Mus musculus [1] = experiment: Analgesic activity in Wister albino mice at 10 mg/kg, po after 3 hrs by tail-flick test
Mus musculus [2] = experiment: Analgesic activity in Wister albino mice at 10 mg/kg, po after 1 hr by tail-flick test
Rattus norvegicus [3] = experiment: Antiinflammatory activity in rat assessed as inhibition of carrageenan-induced paw oedema at 20 mg/kg, po after 2 hrs; assay type: functional; parameters: scale not given: the % may be the effect or the level left
In short: (§1)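 Rats, six per group, were dosed orally (10 or 20 mg/kg, suspension in 1% carboxymethyl cellulose) before carrageenan paw injection. Paw volume was read by mercury-displacement plethysmography just before and 30 min, 1, 2 and 3 h after carrageenan. %inhibition = 100[1 − (a − x)/(b − y)], with the test group's pre/post volumes set against the vehicle control group's. Reported as mean ± SEM (n = 6) with ANOVA.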

Mus musculus [4] = experiment: Analgesic activity in Wister albino mice at 20 mg/kg, po after 2 hrs by tail-flick test
Mus musculus [5] = experiment: Analgesic activity in Wister albino mice at 20 mg/kg, po after 3 hrs by tail-flick test
Rattus norvegicus [6] = experiment: Antiinflammatory activity in rat assessed as inhibition of carrageenan-induced paw oedema at 10 mg/kg, po after 3 hrs; assay type: functional; parameters: scale not given: the % may be the effect or the level left
In short: as §1

Rattus norvegicus [7] = experiment: Antiinflammatory activity in rat assessed as inhibition of carrageenan-induced paw oedema at 10 mg/kg, po after 1 hr; assay type: functional; parameters: scale not given: the % may be the effect or the level left
In short: as §1

Rattus norvegicus [8] = experiment: Antiinflammatory activity in rat assessed as inhibition of carrageenan-induced paw oedema at 10 mg/kg, po after 30 mins; assay type: functional; parameters: scale not given: the % may be the effect or the level left
In short: as §1

Rattus norvegicus [9] = experiment: Antiinflammatory activity in rat assessed as inhibition of carrageenan-induced paw oedema at 20 mg/kg, po after 3 hrs; assay type: functional; parameters: scale not given: the % may be the effect or the level left
In short: as §1

Rattus norvegicus [10] = experiment: Toxicity in Wistar albino rat assessed as ulcer index at 20 mg/kg, ip administered once daily for 3 days; assay type: organism-based; parameters: dose 20 mg/kg, route intraperitoneal; details: in vivo, 72 h
In short: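 Wistar albino rats of either sex (150–200 g), six per group, housed at 25 °C, 45–55% RH, 12-h light/dark cycle and acclimatized one week. Dosing was intraperitoneal as a suspension in 10% v/v Tween-80, with a vehicle-only control group. Animals were fasted 36 h, then pylorus-ligated (Shay method) on day 4 and sacrificed 4 h later for ulcer index. Values are mean ± SEM (n = 6), analysed by one-way ANOVA.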

Mus musculus [11] = experiment: Analgesic activity in Wister albino mice at 10 mg/kg, po after 2 hrs by tail-flick test
Mus musculus [12] = experiment: Analgesic activity in Wister albino mice at 20 mg/kg, po after 30 mins by tail-flick test
Rattus norvegicus [13] = experiment: Antiinflammatory activity in rat assessed as inhibition of carrageenan-induced paw oedema at 20 mg/kg, po after 30 mins; assay type: functional; parameters: scale not given: the % may be the effect or the level left
In short: as §1

Rattus norvegicus [14] = experiment: Antiinflammatory activity in rat assessed as inhibition of carrageenan-induced paw oedema at 10 mg/kg, po after 2 hrs; assay type: functional; parameters: scale not given: the % may be the effect or the level left
In short: as §1

Mus musculus [15] = experiment: Analgesic activity in Wister albino mice at 10 mg/kg, po after 30 mins by tail-flick test
Mus musculus [16] = experiment: Analgesic activity in Wister albino mice at 20 mg/kg, po after 1 hr by tail-flick test
Rattus norvegicus [17] = experiment: Antiinflammatory activity in rat assessed as inhibition of carrageenan-induced paw oedema at 20 mg/kg, po after 1 hr; assay type: functional; parameters: scale not given: the % may be the effect or the level left
In short: as §1

## Nc1nc(=O)[nH]c2nc3[nH]c(=S)[nH]c(=O)c3c(-c3ccc(N4CCCCC4)cc3)c12
Mus musculus [1]
  Activity: 33%
Mus musculus [2]
  Activity: 43%
Rattus norvegicus [3]
  Activity: 48%
Mus musculus [4]
  Activity: 53%
Mus musculus [5]
  Activity: 44%
Rattus norvegicus [6]
  Activity: 29%
Rattus norvegicus [7]
  Activity: 39%
Rattus norvegicus [8]
  Activity: 33%
Rattus norvegicus [9]
  Activity: 35%
Rattus norvegicus [10]
  UI: 0.72
Mus musculus [11]
  Activity: 46%
Mus musculus [12]
  Activity: 48%
Rattus norvegicus [13]
  Activity: 40%
Rattus norvegicus [14]
  Activity: 43%
Mus musculus [15]
  Activity: 39%
Mus musculus [16]
  Activity: 51%
Rattus norvegicus [17]
  Activity: 46%

## CN1CCN(c2ccc(-c3c4c(=O)[nH]c(=S)[nH]c4nc4[nH]c(=S)sc(=N)c34)cc2)CC1
Mus musculus [1]
  Activity: 29%
Mus musculus [2]
  Activity: 35%
Rattus norvegicus [3]
  Activity: 46%
Mus musculus [4]
  Activity: 49%
Mus musculus [5]
  Activity: 38%
Rattus norvegicus [6]
  Activity: 22%
Rattus norvegicus [7]
  Activity: 32%
Rattus norvegicus [8]
  Activity: 31%
Rattus norvegicus [9]
  Activity: 31%
Rattus norvegicus [10]
  UI: 0.85
Mus musculus [11]
  Activity: 38%
Mus musculus [12]
  Activity: 42%
Rattus norvegicus [13]
  Activity: 39%
Rattus norvegicus [14]
  Activity: 37%
Mus musculus [15]
  Activity: 32%
Mus musculus [16]
  Activity: 46%
Rattus norvegicus [17]
  Activity: 40%

## Nc1nc(=S)[nH]c2nc3[nH]c(=S)[nH]c(=O)c3c(-c3ccc(N4CCOCC4)cc3)c12
Mus musculus [1]
  Activity: 33%
Mus musculus [2]
  Activity: 45%
Rattus norvegicus [3]
  Activity: 49%
Mus musculus [4]
  Activity: 55%
Mus musculus [5]
  Activity: 46%
Rattus norvegicus [6]
  Activity: 29%
Rattus norvegicus [7]
  Activity: 40%
Rattus norvegicus [8]
  Activity: 33%
Rattus norvegicus [9]
  Activity: 38%
Rattus norvegicus [10]
  UI: 0.67
Mus musculus [11]
  Activity: 49%
Mus musculus [12]
  Activity: 48%
Rattus norvegicus [13]
  Activity: 39%
Rattus norvegicus [14]
  Activity: 43%
Mus musculus [15]
  Activity: 42%
Mus musculus [16]
  Activity: 49%
Rattus norvegicus [17]
  Activity: 46%

## Cc1nc2nc3[nH]c(=S)[nH]c(=O)c3c(-c3ccc(N4CCCCC4)cc3)c2c(=O)[nH]1
Mus musculus [1]
  Activity: 35%
Mus musculus [2]
  Activity: 43%
Rattus norvegicus [3]
  Activity: 41%
Mus musculus [4]
  Activity: 56%
Mus musculus [5]
  Activity: 42%
Rattus norvegicus [6]
  Activity: 26%
Rattus norvegicus [7]
  Activity: 33%
Rattus norvegicus [8]
  Activity: 29%
Rattus norvegicus [9]
  Activity: 34%
Rattus norvegicus [10]
  UI: 0.9
Mus musculus [11]
  Activity: 48%
Mus musculus [12]
  Activity: 48%
Rattus norvegicus [13]
  Activity: 36%
Rattus norvegicus [14]
  Activity: 34%
Mus musculus [15]
  Activity: 37%
Mus musculus [16]
  Activity: 56%
Rattus norvegicus [17]
  Activity: 39%

## O=c1[nH]cnc2nc3[nH]c(=S)[nH]c(=O)c3c(-c3ccc(N4CCOCC4)cc3)c12
Mus musculus [1]
  Activity: 29%
Mus musculus [2]
  Activity: 38%
Rattus norvegicus [3]
  Activity: 46%
Mus musculus [4]
  Activity: 53%
Mus musculus [5]
  Activity: 36%
Rattus norvegicus [6]
  Activity: 29%
Rattus norvegicus [7]
  Activity: 36%
Rattus norvegicus [8]
  Activity: 31%
Rattus norvegicus [9]
  Activity: 36%
Rattus norvegicus [10]
  UI: 0.86
Mus musculus [11]
  Activity: 45%
Mus musculus [12]
  Activity: 44%
Rattus norvegicus [13]
  Activity: 39%
Rattus norvegicus [14]
  Activity: 38%
Mus musculus [15]
  Activity: 30%
Mus musculus [16]
  Activity: 47%
Rattus norvegicus [17]
  Activity: 42%

## Nc1ncnc2nc3[nH]c(=S)[nH]c(=O)c3c(-c3ccc(N4CCOCC4)cc3)c12
Mus musculus [1]
  Activity: 27%
Mus musculus [2]
  Activity: 43%
Rattus norvegicus [3]
  Activity: 49%
Mus musculus [4]
  Activity: 58%
Mus musculus [5]
  Activity: 36%
Rattus norvegicus [6]
  Activity: 30%
Rattus norvegicus [7]
  Activity: 40%
Rattus norvegicus [8]
  Activity: 35%
Rattus norvegicus [9]
  Activity: 38%
Rattus norvegicus [10]
  UI: 0.7
Mus musculus [11]
  Activity: 46%
Mus musculus [12]
  Activity: 55%
Rattus norvegicus [13]
  Activity: 43%
Rattus norvegicus [14]
  Activity: 42%
Mus musculus [15]
  Activity: 38%
Mus musculus [16]
  Activity: 57%
Rattus norvegicus [17]
  Activity: 47%

## CN1CCN(c2ccc(-c3c4c(N)ncnc4nc4[nH]c(=S)[nH]c(=O)c34)cc2)CC1
Mus musculus [1]
  Activity: 36%
Mus musculus [2]
  Activity: 43%
Rattus norvegicus [3]
  Activity: 50%
Mus musculus [4]
  Activity: 58%
Mus musculus [5]
  Activity: 43%
Rattus norvegicus [6]
  Activity: 31%
Rattus norvegicus [7]
  Activity: 37%
Rattus norvegicus [8]
  Activity: 35%
Rattus norvegicus [9]
  Activity: 38%
Rattus norvegicus [10]
  UI: 0.69
Mus musculus [11]
  Activity: 45%
Mus musculus [12]
  Activity: 50%
Rattus norvegicus [13]
  Activity: 43%
Rattus norvegicus [14]
  Activity: 38%
Mus musculus [15]
  Activity: 39%
Mus musculus [16]
  Activity: 58%
Rattus norvegicus [17]
  Activity: 48%

## N=c1sc(=S)[nH]c2nc3[nH]c(=S)[nH]c(=O)c3c(-c3ccc(N4CCCCC4)cc3)c12
Mus musculus [1]
  Activity: 34%
Mus musculus [2]
  Activity: 42%
Rattus norvegicus [3]
  Activity: 46%
Mus musculus [4]
  Activity: 56%
Mus musculus [5]
  Activity: 39%
Rattus norvegicus [6]
  Activity: 25%
Rattus norvegicus [7]
  Activity: 38%
Rattus norvegicus [8]
  Activity: 33%
Rattus norvegicus [9]
  Activity: 33%
Rattus norvegicus [10]
  UI: 0.73
Mus musculus [11]
  Activity: 48%
Mus musculus [12]
  Activity: 51%
Rattus norvegicus [13]
  Activity: 37%
Rattus norvegicus [14]
  Activity: 39%
Mus musculus [15]
  Activity: 38%
Mus musculus [16]
  Activity: 53%
Rattus norvegicus [17]
  Activity: 40%

## Nc1nc(=S)[nH]c2nc3[nH]c(=S)[nH]c(=O)c3c(-c3ccc(N4CCCCC4)cc3)c12
Rattus norvegicus [10]
  UI: 0.69

## O=c1[nH]cnc2nc3[nH]c(=S)[nH]c(=O)c3c(-c3ccc(N4CCCCC4)cc3)c12
Mus musculus [1]
  Activity: 33%
Mus musculus [2]
  Activity: 36%
Rattus norvegicus [3]
  Activity: 44%
Mus musculus [4]
  Activity: 55%
Mus musculus [5]
  Activity: 39%
Rattus norvegicus [6]
  Activity: 27%
Rattus norvegicus [7]
  Activity: 34%
Rattus norvegicus [8]
  Activity: 30%
Rattus norvegicus [9]
  Activity: 32%
Rattus norvegicus [10]
  UI: 0.89
Mus musculus [11]
  Activity: 45%
Mus musculus [12]
  Activity: 40%
Rattus norvegicus [13]
  Activity: 35%
Rattus norvegicus [14]
  Activity: 38%
Mus musculus [15]
  Activity: 32%
Mus musculus [16]
  Activity: 50%
Rattus norvegicus [17]
  Activity: 41%

## N=c1sc(=S)[nH]c2nc3[nH]c(=S)[nH]c(=O)c3c(-c3ccc(N4CCOCC4)cc3)c12
Mus musculus [1]
  Activity: 32%
Mus musculus [2]
  Activity: 41%
Rattus norvegicus [3]
  Activity: 42%
Mus musculus [4]
  Activity: 56%
Mus musculus [5]
  Activity: 44%
Rattus norvegicus [6]
  Activity: 21%
Rattus norvegicus [7]
  Activity: 28%
Rattus norvegicus [8]
  Activity: 25%
Rattus norvegicus [9]
  Activity: 30%
Rattus norvegicus [10]
  UI: 0.89
Mus musculus [11]
  Activity: 44%
Mus musculus [12]
  Activity: 49%
Rattus norvegicus [13]
  Activity: 30%
Rattus norvegicus [14]
  Activity: 31%
Mus musculus [15]
  Activity: 39%
Mus musculus [16]
  Activity: 53%
Rattus norvegicus [17]
  Activity: 34%
